# Screens deposited in PubChem by Broad Institute.
# Only a selection was taken, and hits are over-represented in it overall.
# A1 apoptosis 2 = blocks A1, raising caspase activity; MEF A1-2A-BIM cells, caspase-Glo luminescence, 3 h; percent of clofoctol response, DMSO zero; caspase activation, % (concentration not given with the values); 24,000 tested, under 10 active; AID 2465; in the data active means caspase activation above about 5.9%; inconclusive means no clear call, values can overlap the other calls; inactive means below about 2.2%
#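 System: mouse embryonic fibroblasts co-expressing A1 and BIM (A1-2A-BIM), primed for A1 dependence; amount: 2500 cells/well; doses: 50 nL pinned compound; schedule: cells settled overnight, compound exposure 3 h at 37 °C, 5% CO2; detection: Caspase-Glo 3/7 luminescence, 1 h at room temperature; read-out: Caspase-3/7 activation, seen as rise in luminescence signal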
# T cruzi intra = intracellular Trypanosoma cruzi inhibition; activity score (inhibition), % at 5.01 µM; hit rate 4.9% among 22,000; intracellular Trypanosoma cruzi in host cells, plate reader; in the data active means activity score above about 55%; inconclusive means no clear call, values can overlap the other calls;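 further: parasites and compound incubated about four days before reading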
# INS-1E rescue = INS-1E beta cell protection from cytokine death | hit rate 0.1% among 20,000 | protection from cytokine-induced ATP loss, % at 10 µM | INS-1E cytokine-induced death, ATP luminescence, 48 h; normalised: neutral wells 0, positive control 100;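 active means mean replicate protection from cytokine-induced ATP loss at least 50% and at least 75% of replicates each reaching 50%; inconclusive means meets only one of the two criteria, mean or replicate share; inactive means fails both the mean and replicate share criteria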
#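 Assay system: INS-1E rat insulinoma cells. Amount: 8000 cells per well. Medium: phenol-red-free RPMI with 5% fetal bovine serum. Reagent: IL-1β, TNF-α and IFN-γ cytokine mix. Doses: one compound concentration, pin transfer. Schedule: 48 h co-treatment, 10 min post-lysis read. Detection: CellTiter-Glo luminescence measuring cellular ATP.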
# Numbers stand for hits; . = inactive; ? = inconclusive; / = no result given.
SMILES,A1 apoptosis 2,T cruzi intra,INS-1E rescue
C[C@@H]1CN([C@@H](C)CO)C(=O)c2cccc(NC(=O)CCCCCC(=O)Nc3ccccc3N)c2O[C@H]1CN(C)Cc1ccccc1,.,72,.
C[C@H]1CN([C@@H](C)CO)C(=O)c2cc(NS(=O)(=O)c3cccs3)ccc2O[C@@H]1CN(C)Cc1ccc(Cl)c(Cl)c1,/,57,.
Cc1ccc(S(=O)(=O)Nc2ccc3c(c2)CC(=O)N([C@H](C)CO)C[C@H](C)[C@H](CN(C)S(=O)(=O)c2ccccc2)O3)cc1,.,.,.
CC(C)NC(=O)Nc1ccc2c(c1)C(=O)N([C@@H](C)CO)C[C@H](C)[C@@H](CN(C)C(=O)Nc1cccc3ccccc13)O2,/,.,/
C[C@@H]1CN([C@H](C)CO)C(=O)Cc2cc(NC(=O)Nc3ccc4c(c3)OCO4)ccc2O[C@H]1CN(C)Cc1ccc(Oc2ccccc2)cc1,.,78,.
O=C(NO)c1cccc(C(=O)N/N=C/c2ccccc2[N+](=O)[O-])c1,.,.,.
C[C@H](CO)N1C[C@H](C)[C@@H](CN(C)CC2CC2)Oc2c(NC(=O)Nc3ccc(F)cc3)cccc2C1=O,.,.,.
C[C@@H]1CN([C@H](C)CO)C(=O)c2cccc(NC(=O)Nc3ccc(C(F)(F)F)cc3)c2O[C@@H]1CN(C)Cc1ccc(C(F)(F)F)cc1,.,89,.
Cc1ccc(S(=O)(=O)Nc2ccc3c(c2)C(=O)N([C@H](C)CO)C[C@H](C)[C@H](CN(C)C(=O)Nc2ccc(C(F)(F)F)cc2)OCCCC[C@@H](C)O3)cc1,.,63,.
C[C@H](CO)N1C[C@H](C)[C@@H](CN(C)Cc2ccc(-c3ccccc3)cc2)Oc2c(NC(=O)c3ccc(-c4nccs4)cc3)cccc2C1=O,/,81,.
COc1ccc(S(=O)(=O)N(C)C[C@@H]2Oc3ccc(NS(=O)(=O)c4ccc(Cl)cc4)cc3CC(=O)N([C@@H](C)CO)C[C@@H]2C)cc1,.,.,.
C[C@@H]1CN([C@H](C)CO)C(=O)Cc2cc(NC(=O)Nc3ccc(C(F)(F)F)cc3)ccc2O[C@@H]1CN(C)S(=O)(=O)c1cccs1,/,66,.
C[C@@H]1CCCCO[C@@H](CN(C)Cc2ccc(C(=O)Nc3ccccc3N)cc2)[C@@H](C)CN([C@H](C)CO)C(=O)c2cc(NS(C)(=O)=O)ccc2O1,.,56,.
Cc1ccc(S(=O)(=O)N(C)C[C@@H]2Oc3ncc(C#Cc4ccc(F)cc4)cc3C(=O)N([C@H](C)CO)C[C@@H]2C)cc1,/,59,/
COC(=O)CCCCCCC(=O)N/N=C/c1cn(Cc2ccccc2)c2ccccc12,/,.,.
C[C@H](CO)N1C[C@H](C)[C@@H](CN(C)C(=O)Nc2ccc3c(c2)OCO3)Oc2ccc(NC(=O)Cc3ccccc3)cc2CC1=O,.,/,/
C[C@@H]1CCCCO[C@@H](CN(C)C)[C@H](C)CN([C@H](C)CO)C(=O)c2cc(NS(=O)(=O)c3ccc(Cl)cc3)ccc2O1,.,/,/
CNC[C@@H]1Oc2ccc(NC(=O)Nc3ccc4c(c3)OCO4)cc2CC(=O)N([C@H](C)CO)C[C@H]1C,.,.,.
C[C@@H]1CN([C@H](C)CO)C(=O)Cc2cc(NS(=O)(=O)c3ccccc3)ccc2O[C@H]1CN(C)Cc1ccc(Cl)c(Cl)c1,.,73,.
C=CCNC(=O)[C@@H]1[C@H]2C(=O)O[C@H](c3ccccc3)[C@H](c3ccccc3)N2[C@H](c2ccc(OCCO)cc2)[C@@]12C(=O)Nc1ccccc12,.,/,/
C[C@H]1CN([C@@H](C)CO)C(=O)c2cc(NS(=O)(=O)c3ccccc3)ccc2O[C@H]1CN(C)C(=O)Nc1ccccc1,/,.,.
C[C@H](CO)N1C[C@H](C)[C@@H](CN(C)S(=O)(=O)c2cccs2)Oc2c(NC(=O)Nc3ccc(C(F)(F)F)cc3)cccc2C1=O,.,.,.
Cc1ccc(S(=O)(=O)N(C)C[C@@H]2Oc3ccc(NC(=O)CCC(F)(F)F)cc3C(=O)N([C@H](C)CO)C[C@@H]2C)cc1,/,.,.
C[C@H]1CN([C@@H](C)CO)C(=O)Cc2cc(NC(=O)Nc3ccc(C(F)(F)F)cc3)ccc2O[C@@H]1CN(C)Cc1ccc(C(=O)O)cc1,/,.,.
O=C(CCCCC(=O)N/N=C/c1cccc(O)c1)NO,/,.,.
SMILES,A1 apoptosis 2,T cruzi intra,INS-1E rescue
C[C@@H]1CN([C@@H](C)CO)C(=O)c2cc(NC(=O)Nc3ccc(F)cc3)ccc2O[C@@H](C)CCCCO[C@H]1CN(C)Cc1ccc(Cl)c(Cl)c1,.,/,/
C[C@H](CO)N1C[C@H](C)[C@@H](CN(C)C(=O)C2CCCCC2)OCCCC[C@H](C)Oc2ccc(NC(=O)Nc3ccc4c(c3)OCO4)cc2C1=O,.,/,/
C[C@@H]1CCCCO[C@H](CN(C)C(=O)Nc2ccc(C(F)(F)F)cc2)[C@H](C)CN([C@@H](C)CO)C(=O)c2cc(NC(=O)Nc3ccc4c(c3)OCO4)ccc2O1,.,/,/
C[C@@H]1CN([C@@H](C)CO)C(=O)Cc2cc(NC(=O)CCCCCC(=O)Nc3ccccc3N)ccc2O[C@H]1CN(C)S(=O)(=O)c1cccs1,.,/,/
O=C(CCCCCC(=O)Nc1ccccc1O)N/N=C/c1ccc([N+](=O)[O-])s1,.,/,/
C[C@H](CO)N1C[C@H](C)[C@H](CN(C)S(=O)(=O)c2cn(C)cn2)OCCCC[C@H](C)Oc2ccc(NS(=O)(=O)c3cn(C)cn3)cc2C1=O,.,/,/
C[C@@H]1CN([C@H](C)CO)C(=O)Cc2cc(NC(=O)Nc3ccc(C(F)(F)F)cc3)ccc2O[C@@H]1CN(C)Cc1ccncc1,.,64.9,.
C[C@H]1CCCCO[C@@H](CN(C)C(=O)Nc2ccc(F)cc2)[C@@H](C)CN([C@@H](C)CO)C(=O)c2cc(NC(=O)c3ccncc3)ccc2O1,.,/,/
COc1ccc(C#Cc2cnc3c(c2)C(=O)N([C@H](C)CO)C[C@H](C)[C@H](CN(C)S(=O)(=O)c2ccc(C)cc2)O3)cc1OC,.,.,/
C[C@H]1CN([C@@H](C)CO)C(=O)c2cc(NS(=O)(=O)c3ccccc3)ccc2O[C@@H]1CN(C)C(=O)Nc1ccc(C(F)(F)F)cc1,.,.,.
C[C@@H]1CCCCO[C@@H](CN(C)CC2CCCCC2)[C@@H](C)CN([C@H](C)CO)C(=O)c2cc(NC(=O)Nc3ccc(C(F)(F)F)cc3)ccc2O1,/,73,.
C[C@H](CO)N1C[C@H](C)[C@H](CN(C)Cc2ccc(-c3ccccc3)cc2)Oc2c(NC(=O)C3CCCCC3)cccc2C1=O,.,.,.
C[C@H]1CN([C@@H](C)CO)C(=O)c2cc(NC(=O)Nc3cccc4ccccc34)ccc2O[C@H]1CN(C)Cc1ccc2c(c1)OCO2,.,61,.
C[C@@H]1CN([C@H](C)CO)C(=O)c2cccc(NC(=O)c3ccc(-c4nccs4)cc3)c2O[C@H]1CN(C)S(=O)(=O)c1ccc(F)cc1,/,.,.
C[C@@H]1CN([C@@H](C)CO)C(=O)Cc2cc(NC(=O)Nc3ccc(C(F)(F)F)cc3)ccc2O[C@@H]1CN(C)C(=O)Nc1ccc(F)cc1,.,.,.
O=C(CCCCCC(=O)N/N=C/c1ccc([N+](=O)[O-])s1)NO,/,64,.
